According to ChEMBL document CHEMBL4004830 (J Med Chem, 2017):
Activity calls are given as the source filed them. The rule behind the calls is not given here.

Columns and labels:
CDK6/cyclin D3 = CDK6/cyclin D3 (Homo sapiens, UniProt Q00534); assay: Inhibition of CDK6/cyclin D3 (unknown origin) in presence of [gamma-33P]-ATP […]; type: protein-complex assay; conditions: read-out: Ki(app)
MV4-11 [1] = assay: Cell cycle arrest in human MV4-11 cells assessed as accumulation at S phase at 5 times GI50 after 24 hrs by propidium iodide staining based flow cytometry (reference value: 21.97%); type: functional
How it was run: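 MV4-11 cells were treated with increasing concentrations for 24 h. Cells were then harvested, fixed and stained with propidium iodide before flow cytometric cell cycle analysis.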

[2] = Half-life in albino Wistar rat at 5 mg/kg, iv up to 24 hrs by LC-MS/MS analysis; type: ADME, organism-based; conditions: in vivo
How it was run: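 Single-dose pharmacokinetics in male albino Wistar rats, 5 mg/kg IV.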

[3] = Half life in BALB/c mouse at 10 mg/kg administered via oral gavage measured up to 24 hrs by LC-MS/MS analysis; type: ADME, organism-based; conditions: in vivo
How it was run: (§1)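 Single-dose pharmacokinetics in male BALB/c mice, 2 mg/kg IV or 10 mg/kg PO.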

[4] = biological target: Dual specificity tyrosine-phosphorylation-regulated kinase 3 (Homo sapiens) (UniProt O43781); assay: Inhibition of DYRK3 (unknown origin) at 1 uM in presence of [gamma-33P]-ATP […]
How it was run: (§2)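 Broad kinome panel of 369 kinases screened at 1 µM test concentration.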

[5] = biological target: Voltage-gated inwardly rectifying potassium channel KCNH2 (Homo sapiens, UniProt Q12809); assay: Inhibition of human ERG expressed in CHO cells by patch clamp electrophysiology; type: cell-based
How it was run: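 Cardiac toxicity assay in CHO cells expressing hERG; IC50 determined.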

[6] = AUC (0 to t) in BALB/c mouse at 2 mg/kg, iv up to 24 hrs by LC-MS/MS analysis; type: ADME, organism-based; set-up: dose 2 mg/kg, time < 24 hr, route intravenous; conditions: in vivo
[7] = biological target: LIM domain kinase 1 (Homo sapiens) (UniProt P53667); assay: Inhibition of full-length human LIMK1 (1 to 647 amino acid residues) expressed in bacterial expression system at 1 uM in presence of [gamma-33P]-ATP […]; how it was run: as §2
[8] = Half life in BALB/c mouse at 2 mg/kg, iv up to 24 hrs by LC-MS/MS analysis; type: ADME, organism-based; conditions: in vivo; how it was run: as §1
Homo sapiens [9] = species: Homo sapiens; assay: Selectivity ratio of Ki for CDK2/cyclin A (unknown origin) to Ki for CDK6/cyclin D3 (unknown origin)
How it was run: (§3)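 Apparent Ki for each CDK–cyclin complex (CDK4–cyclin D1, CDK6–cyclin D3, CDK2–cyclin A) calculated from the half-maximal inhibition (IC50) and that kinase's Km(ATP). The selectivity ratio is the CDK2 Ki divided by the CDK4 or CDK6 Ki.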

[10] = AUC (0 to t) in albino Wistar rat at 20 mg/kg administered via oral gavage measured up to 24 hrs by LC-MS/MS analysis; type: ADME, organism-based; set-up: dose 20 mg/kg, time < 24 hr, route oral; conditions: in vivo
Mus musculus [11] = assay: Toxicity in nude BALB/c mouse assessed as body weight loss at 20 to 100 mg/kg, po qd measured up to 14 days post dose; type: organism-based; conditions: in vivo, 336 h
MV4-11 [12] = assay: Antitumor activity against human MV4-11 cells xenografted in nude BALB/c mouse assessed as tumor growth inhibition at 100 mg/kg, po qd administered for 33 consecutive days measured on day 50; type: functional, organism-based
[13] = Cmax in BALB/c mouse at 2 mg/kg, iv up to 24 hrs by LC-MS/MS analysis; type: ADME, organism-based; set-up: dose 2 mg/kg, route intravenous; conditions: in vivo
[14] = biological target: Cyclin-dependent kinase 4/cyclin D1 (Homo sapiens, UniProt P11802); assay: Inhibition of CDK4/cyclin D1 (unknown origin) in presence of [gamma-33P]-ATP […]; type: protein-complex assay; conditions: read-out: Ki(app)
[15] = biological target: Dual specificity tyrosine-phosphorylation-regulated kinase 2 (Homo sapiens) (UniProt Q92630); assay: Inhibition of full-length human DYRK2 (1 to 528 amino acid residues) expressed in mammalian expression system at 1 uM in presence of [gamma-33P]-ATP […]; how it was run: as §2
[16] = AUC (0 to t) in albino Wistar rat at 5 mg/kg, iv up to 24 hrs by LC-MS/MS analysis; type: ADME, organism-based; set-up: dose 5 mg/kg, time < 24 hr, route intravenous; conditions: in vivo
CDK2/Cyclin A2 = CDK2/Cyclin A2 (Homo sapiens, UniProt P24941); assay: Inhibition of CDK2/cyclin A (unknown origin) in presence of [gamma-33P]-ATP […]; type: protein-complex assay; conditions: read-out: Ki(app)
Homo sapiens [17] = species: Homo sapiens; assay: Selectivity ratio of Ki for CDK2/cyclin A (unknown origin) to Ki for CDK4/cyclin D1 (unknown origin); how it was run: as §3
Cytochrome P450 2C19 = Cytochrome P450 2C19 (Homo sapiens, UniProt P33261); assay: Inhibition of CYP2C19 in human liver microsomes using mephenytoin as substrate in presence of NADPH; type: ADME
How it was run: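 Human liver microsomes with NADPH and isoform-specific probe substrate (midazolam CYP3A4, dextromethorphan CYP2D6, ethoxyresorufin CYP1A, tolbutamide CYP2C9, mephenytoin CYP2C19); IC50 reported in µM.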

Mus musculus [18] = assay: Toxicity in nude BALB/c mouse xenografted with human MV4-11 cells assessed as body weight loss at 100 mg/kg, po qd for 33 consecutive days and left untreated for another 50 days; type: organism-based; conditions: in vivo, 1200 h
[19] = Volume of distribution at steady state in albino Wistar rat at 5 mg/kg, iv up to 24 hrs by LC-MS/MS analysis; type: ADME, organism-based; conditions: in vivo, read-out: Vdss
How it was run: (§4)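 Single-dose pharmacokinetics in male animals: albino Wistar rats given 5 mg/kg IV or 20 mg/kg PO, and BALB/c mice given 2 mg/kg IV or 10 mg/kg PO.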

[20] = Tmax in BALB/c mouse at 10 mg/kg administered via oral gavage measured up to 24 hrs by LC-MS/MS analysis; type: ADME, organism-based; conditions: in vivo; how it was run: as §4
[21] = Cmax in albino Wistar rat at 5 mg/kg, iv up to 24 hrs by LC-MS/MS analysis; type: ADME, organism-based; set-up: dose 5 mg/kg, route intravenous; conditions: in vivo
MCF7 = assay: Growth inhibition of human MCF7 cells after 72 hrs by resazurin or MTT assay; type: functional; conditions: MCF7, 72 h
MV4-11 [22] = assay: Cell cycle arrest in human MV4-11 cells assessed as accumulation at S phase at 0.20 uM after 24 hrs by propidium iodide staining based flow cytometry (reference value: 19.07%); type: functional
MV4-11 [23] = assay: Cell cycle arrest in human MV4-11 cells assessed as accumulation at S phase at 0.40 uM after 24 hrs by propidium iodide staining based flow cytometry (reference value: 19.07%); type: functional
MV4-11 [24] = assay: Cell cycle arrest in human MV4-11 cells assessed as accumulation at G2/M phase at 0.40 uM after 24 hrs by propidium iodide staining based flow cytometry (reference value: 17.94%); type: functional
MV4-11 [25] = assay: Cell cycle arrest in human MV4-11 cells assessed as accumulation at sub-G1 phase at 0.04 uM after 24 hrs by propidium iodide staining based flow cytometry (reference value: 1.99%); type: functional
MV4-11 [26] = assay: Cell cycle arrest in human MV4-11 cells assessed as accumulation at G2/M phase at 0.04 uM after 24 hrs by propidium iodide staining based flow cytometry (reference value: 17.94%); type: functional
MV4-11 [27] = assay: Effect on total Rb protein levels in human MV4-11 cells at GI50 after 12 to 24 hrs by Western blot analysis; type: cell-based
How it was run: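 MV4-11 cells were treated for 12 or 24 h, then analysed by Western blot for Rb, including phospho-Ser780. β-Actin served as the loading control. Data are representative of two independent experiments.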

Sequence of CDK6/cyclin D3 (P30281 whole entry): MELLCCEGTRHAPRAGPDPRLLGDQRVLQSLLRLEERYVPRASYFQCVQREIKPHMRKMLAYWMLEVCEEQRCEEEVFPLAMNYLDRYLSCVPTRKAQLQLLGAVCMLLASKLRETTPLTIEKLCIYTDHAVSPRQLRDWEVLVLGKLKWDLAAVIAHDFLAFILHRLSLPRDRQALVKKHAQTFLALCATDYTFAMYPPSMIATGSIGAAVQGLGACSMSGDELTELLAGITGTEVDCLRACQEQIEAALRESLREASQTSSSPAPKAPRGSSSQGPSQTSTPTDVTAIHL
Sequence of CDK6/cyclin D3 (Q00534 whole entry): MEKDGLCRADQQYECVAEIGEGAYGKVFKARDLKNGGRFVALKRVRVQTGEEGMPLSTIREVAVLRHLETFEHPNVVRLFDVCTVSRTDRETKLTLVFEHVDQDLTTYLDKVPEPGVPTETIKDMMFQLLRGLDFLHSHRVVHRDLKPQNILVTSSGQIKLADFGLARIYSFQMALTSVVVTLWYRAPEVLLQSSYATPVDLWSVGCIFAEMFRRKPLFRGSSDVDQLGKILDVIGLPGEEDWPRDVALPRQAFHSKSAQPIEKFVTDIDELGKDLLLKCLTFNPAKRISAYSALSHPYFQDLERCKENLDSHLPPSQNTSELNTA
Sequence of Dual specificity tyrosine-phosphorylation-regulated kinase 3 (Homo sapiens) (O43781 whole entry): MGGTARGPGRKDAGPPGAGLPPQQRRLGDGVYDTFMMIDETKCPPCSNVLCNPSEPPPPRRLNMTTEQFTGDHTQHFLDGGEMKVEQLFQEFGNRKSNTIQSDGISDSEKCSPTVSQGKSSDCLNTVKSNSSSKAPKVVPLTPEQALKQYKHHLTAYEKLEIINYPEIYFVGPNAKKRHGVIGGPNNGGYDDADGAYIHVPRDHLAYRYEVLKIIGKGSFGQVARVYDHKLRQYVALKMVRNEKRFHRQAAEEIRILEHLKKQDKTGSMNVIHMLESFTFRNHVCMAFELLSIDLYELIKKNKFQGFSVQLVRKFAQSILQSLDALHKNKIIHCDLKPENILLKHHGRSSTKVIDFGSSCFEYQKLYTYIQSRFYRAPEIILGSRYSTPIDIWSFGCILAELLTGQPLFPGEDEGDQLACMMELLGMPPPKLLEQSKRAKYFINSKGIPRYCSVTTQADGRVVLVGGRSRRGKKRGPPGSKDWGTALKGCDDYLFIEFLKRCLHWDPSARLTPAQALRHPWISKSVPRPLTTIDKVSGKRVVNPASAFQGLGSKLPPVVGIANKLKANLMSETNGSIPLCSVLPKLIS
Sequence of Cyclin-dependent kinase 4/cyclin D1 (P11802 whole entry, the tested form may be a part): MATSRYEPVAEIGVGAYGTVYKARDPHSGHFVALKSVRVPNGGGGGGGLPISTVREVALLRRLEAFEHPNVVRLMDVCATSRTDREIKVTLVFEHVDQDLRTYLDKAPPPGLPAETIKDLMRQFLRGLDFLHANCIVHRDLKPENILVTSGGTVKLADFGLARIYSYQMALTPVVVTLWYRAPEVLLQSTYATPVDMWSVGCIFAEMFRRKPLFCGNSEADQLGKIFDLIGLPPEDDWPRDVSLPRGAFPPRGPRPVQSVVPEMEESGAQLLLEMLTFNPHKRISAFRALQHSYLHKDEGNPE
Sequence of Cyclin-dependent kinase 4/cyclin D1 (P24385 whole entry, further chain, the tested form may be a part): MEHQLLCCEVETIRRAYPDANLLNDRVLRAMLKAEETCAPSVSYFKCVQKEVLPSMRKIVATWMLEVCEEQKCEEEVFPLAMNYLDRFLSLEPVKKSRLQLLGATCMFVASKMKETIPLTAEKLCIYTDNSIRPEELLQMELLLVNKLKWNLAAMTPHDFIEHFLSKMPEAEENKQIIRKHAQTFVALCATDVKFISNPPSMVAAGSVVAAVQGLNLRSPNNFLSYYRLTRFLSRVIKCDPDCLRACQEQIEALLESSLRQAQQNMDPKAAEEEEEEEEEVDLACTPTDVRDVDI
Sequence of Voltage-gated inwardly rectifying potassium channel KCNH2 (Q12809 whole entry): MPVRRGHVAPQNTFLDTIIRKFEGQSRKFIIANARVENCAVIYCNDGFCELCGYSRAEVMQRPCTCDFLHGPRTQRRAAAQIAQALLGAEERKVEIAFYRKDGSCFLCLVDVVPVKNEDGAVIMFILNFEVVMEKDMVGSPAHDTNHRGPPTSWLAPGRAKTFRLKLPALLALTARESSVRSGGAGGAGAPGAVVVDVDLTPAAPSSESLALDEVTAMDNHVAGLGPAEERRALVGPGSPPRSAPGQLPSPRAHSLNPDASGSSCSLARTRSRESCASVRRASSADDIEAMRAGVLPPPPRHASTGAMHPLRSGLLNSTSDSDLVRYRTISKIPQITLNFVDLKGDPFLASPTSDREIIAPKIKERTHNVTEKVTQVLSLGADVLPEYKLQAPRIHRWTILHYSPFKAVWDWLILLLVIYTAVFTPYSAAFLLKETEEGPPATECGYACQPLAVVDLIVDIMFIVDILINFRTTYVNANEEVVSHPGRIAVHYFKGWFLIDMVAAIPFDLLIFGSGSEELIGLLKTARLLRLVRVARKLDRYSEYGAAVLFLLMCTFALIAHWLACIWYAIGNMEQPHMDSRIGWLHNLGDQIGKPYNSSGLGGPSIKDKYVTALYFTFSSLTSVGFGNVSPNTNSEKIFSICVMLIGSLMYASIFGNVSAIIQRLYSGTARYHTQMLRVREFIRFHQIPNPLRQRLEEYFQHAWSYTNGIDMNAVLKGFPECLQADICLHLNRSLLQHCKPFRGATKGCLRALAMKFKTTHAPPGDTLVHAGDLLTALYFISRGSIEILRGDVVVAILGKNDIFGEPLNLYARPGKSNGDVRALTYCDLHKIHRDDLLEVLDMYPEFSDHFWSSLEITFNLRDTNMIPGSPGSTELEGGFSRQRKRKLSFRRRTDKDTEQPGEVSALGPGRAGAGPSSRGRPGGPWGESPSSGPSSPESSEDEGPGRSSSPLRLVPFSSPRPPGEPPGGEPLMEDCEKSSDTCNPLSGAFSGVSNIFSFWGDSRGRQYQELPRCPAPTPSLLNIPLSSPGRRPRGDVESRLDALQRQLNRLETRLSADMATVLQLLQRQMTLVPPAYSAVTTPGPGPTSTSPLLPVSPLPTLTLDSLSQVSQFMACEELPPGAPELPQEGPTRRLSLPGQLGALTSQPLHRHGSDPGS
Sequence of LIM domain kinase 1 (Homo sapiens) (P53667 whole entry, looked up, the tested form may be a part): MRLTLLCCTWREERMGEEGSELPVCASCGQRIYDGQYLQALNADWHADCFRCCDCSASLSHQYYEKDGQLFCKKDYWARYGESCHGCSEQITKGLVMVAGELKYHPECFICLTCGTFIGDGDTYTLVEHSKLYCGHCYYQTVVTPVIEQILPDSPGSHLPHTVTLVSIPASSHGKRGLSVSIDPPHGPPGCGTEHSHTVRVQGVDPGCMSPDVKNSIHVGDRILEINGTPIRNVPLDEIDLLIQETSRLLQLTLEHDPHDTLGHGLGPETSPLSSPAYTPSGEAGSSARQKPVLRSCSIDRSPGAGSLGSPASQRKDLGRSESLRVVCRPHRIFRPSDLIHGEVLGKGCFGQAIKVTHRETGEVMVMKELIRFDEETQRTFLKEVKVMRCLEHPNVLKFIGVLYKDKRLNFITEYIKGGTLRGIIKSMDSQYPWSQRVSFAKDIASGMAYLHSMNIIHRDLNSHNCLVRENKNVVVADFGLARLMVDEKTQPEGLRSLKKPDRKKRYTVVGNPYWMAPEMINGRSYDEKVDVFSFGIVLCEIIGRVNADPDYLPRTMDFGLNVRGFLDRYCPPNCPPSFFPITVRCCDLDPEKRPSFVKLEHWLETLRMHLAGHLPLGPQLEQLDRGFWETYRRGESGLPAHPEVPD
Sequence of Cytochrome P450 2C19 (P33261 whole entry, canonical isoform): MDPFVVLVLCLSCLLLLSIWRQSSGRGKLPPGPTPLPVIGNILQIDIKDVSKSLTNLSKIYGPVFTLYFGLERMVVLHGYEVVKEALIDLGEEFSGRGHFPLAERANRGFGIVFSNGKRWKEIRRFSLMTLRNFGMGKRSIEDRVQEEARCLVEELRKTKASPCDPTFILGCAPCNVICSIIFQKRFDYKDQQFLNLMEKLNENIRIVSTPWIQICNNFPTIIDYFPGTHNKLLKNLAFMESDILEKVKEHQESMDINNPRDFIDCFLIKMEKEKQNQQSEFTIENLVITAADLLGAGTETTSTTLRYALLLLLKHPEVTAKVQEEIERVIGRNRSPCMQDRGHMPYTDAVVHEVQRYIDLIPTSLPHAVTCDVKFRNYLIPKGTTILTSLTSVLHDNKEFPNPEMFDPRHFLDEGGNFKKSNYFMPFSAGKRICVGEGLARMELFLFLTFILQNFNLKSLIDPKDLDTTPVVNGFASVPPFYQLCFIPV
Sequence of Dual specificity tyrosine-phosphorylation-regulated kinase 2 (Homo sapiens) (Q92630 whole entry, the tested form may be a part): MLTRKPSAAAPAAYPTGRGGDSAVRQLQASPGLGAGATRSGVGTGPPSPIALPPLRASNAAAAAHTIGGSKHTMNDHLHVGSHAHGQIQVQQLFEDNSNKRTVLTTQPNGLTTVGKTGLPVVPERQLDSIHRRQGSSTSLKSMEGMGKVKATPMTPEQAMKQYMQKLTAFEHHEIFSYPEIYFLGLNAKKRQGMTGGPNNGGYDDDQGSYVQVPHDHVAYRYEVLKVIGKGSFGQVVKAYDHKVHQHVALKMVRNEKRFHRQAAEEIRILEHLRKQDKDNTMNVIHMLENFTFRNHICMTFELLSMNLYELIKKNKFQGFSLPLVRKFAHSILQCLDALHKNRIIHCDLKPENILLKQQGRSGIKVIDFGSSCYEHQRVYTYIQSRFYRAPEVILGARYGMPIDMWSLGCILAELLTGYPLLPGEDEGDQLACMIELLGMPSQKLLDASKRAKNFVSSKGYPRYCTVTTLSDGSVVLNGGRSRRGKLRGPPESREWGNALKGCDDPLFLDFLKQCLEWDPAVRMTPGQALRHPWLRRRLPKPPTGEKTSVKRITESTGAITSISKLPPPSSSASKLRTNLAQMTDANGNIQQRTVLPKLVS

For `Cc1nc(NC2CCCC2)sc1-c1ccnc(Nc2ccc(N3CCOCC3)cn2)n1`, which Ki (CDK6/cyclin D3) is on record?
The Ki was 0.03 µM.

What about the Activity (MV4-11 [1]) of the same molecule?
Its Activity is 13.85%.

What about the half-life [2] of the same molecule?
The half-life was 4.2 h.

What about the half-life [3] of the same molecule?
The half-life was 5 h.

And the inhibition [4]?
Its inhibition is “Active”.

What about the IC50 [5] of the same molecule?
Its IC50 is greater than 10 µM.

What about the AUC(0-t) at 24 h [6] of the same molecule?
Its AUC(0-t) at 24 h is 1.2 µM·h.

What about the inhibition [7] of the same molecule?
Its inhibition is “Active”.

And the half-life [8]?
Its half-life is 1.7 h.

And the Ratio Ki (Homo sapiens [9])?
Its Ratio Ki is 156.

What about the AUC(0-t) at 24 h [10] of the same molecule?
Its AUC(0-t) at 24 h is 15.9 µM·h.

And the Activity (Mus musculus [11])?
The Activity was “Non-Toxic”.

And the TGI (MV4-11 [12])?
The TGI was “Active”.

And the Cmax [13]?
Its Cmax is 2.3 µM.

What about the Ki [14] of the same molecule?
Its Ki is 0.004 µM.

And the inhibition [15]?
The inhibition was “Active”.

What about the AUC(0-t) at 24 h [16] of the same molecule?
The AUC(0-t) at 24 h was 15.9 µM·h.

What about the Ki (CDK2/Cyclin A2) of the same molecule?
The Ki was 4.68 µM.

What about the Ratio Ki (Homo sapiens [17]) of the same molecule?
Its Ratio Ki is greater than 1200.

What about the IC50 (Cytochrome P450 2C19) of the same molecule?
The IC50 was greater than 25 µM.

And the Activity (Mus musculus [18])?
Its Activity is “Non-Toxic”.

And the Vd [19]?
The Vd was 1.5 L/kg.

What about the Tmax [20] of the same molecule?
The Tmax was 2 h.

What about the Cmax [21] of the same molecule?
The Cmax was 38.8 µM.

What about the GI50 (MCF7) of the same molecule?
The GI50 was 1.89 µM.

With `CC(=O)c1c(C)c2cnc(Nc3ccc(N4CCNCC4)cn3)nc2n(C2CCCC2)c1=O` [PALBOCICLIB] as the molecule, how does the Activity (MV4-11 [1]) read?
Its Activity is 5.07%.

What about the Activity (MV4-11 [22]) of the same molecule?
Its Activity is 9.33%.

And the Activity (MV4-11 [23])?
The Activity was 6.02%.

And the Activity (MV4-11 [24])?
The Activity was 5.69%.

What about the Activity (MV4-11 [25]) of the same molecule?
The Activity was 2.66%.

And the Activity (MV4-11 [26])?
The Activity was 13.4%.

And the Activity (MV4-11 [27])?
Its Activity is “Toxic”.

And the GI50 (MCF7)?
The GI50 was 0.557 µM.
